From ChEMBL document CHEMBL4184319, “Fluorescent-Labeled Selective Adenosine A2B Receptor Antagonist Enables Competition Binding Assay by Flow Cytometry” (J Med Chem, 2018)

Columns and labels:
[1] = molecular target: T1, Adenosine receptor A1 (Rattus norvegicus, UniProt P25099); experiment: Displacement of [3H]-ADAC from adenosine A1 receptor in rat cerebral cortex membranes after 120 mins by filter binding method; format: cell membranes, Membrane
T1 sequence (P25099 whole entry): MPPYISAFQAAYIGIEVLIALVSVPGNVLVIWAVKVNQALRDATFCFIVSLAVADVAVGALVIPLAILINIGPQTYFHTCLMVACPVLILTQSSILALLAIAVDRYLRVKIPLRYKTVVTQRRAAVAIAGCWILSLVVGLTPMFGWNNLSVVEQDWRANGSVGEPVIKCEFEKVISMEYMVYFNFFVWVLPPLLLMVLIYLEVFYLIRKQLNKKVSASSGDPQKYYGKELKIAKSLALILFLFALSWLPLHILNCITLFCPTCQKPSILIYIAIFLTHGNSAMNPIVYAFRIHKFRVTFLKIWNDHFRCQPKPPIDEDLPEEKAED

[2] = molecular target: T2, Adenosine receptor A2b (Homo sapiens, UniProt P29275); experiment: Displacement of PSB-12105 from recombinant human adenosine A2B receptor expressed in CHO cell membranes preincubated for 30 mins followed by PSB-12105 addition measured after 20 mins by flow cytometric method; format: cell-based
T2 sequence (P29275 whole entry): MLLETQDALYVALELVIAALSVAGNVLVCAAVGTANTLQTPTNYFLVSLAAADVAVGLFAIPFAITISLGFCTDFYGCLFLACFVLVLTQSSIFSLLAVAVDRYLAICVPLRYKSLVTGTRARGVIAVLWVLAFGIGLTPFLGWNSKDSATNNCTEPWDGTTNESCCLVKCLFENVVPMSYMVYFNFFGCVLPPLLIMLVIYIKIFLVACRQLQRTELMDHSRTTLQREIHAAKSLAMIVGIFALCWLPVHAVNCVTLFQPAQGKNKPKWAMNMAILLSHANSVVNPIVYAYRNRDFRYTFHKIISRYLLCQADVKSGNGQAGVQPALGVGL
Summary of the method: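 Live CHO-hA2B cells were pre-treated with ADA (2 U/mL, 2 h, 37°C), detached with 5 mM EDTA, and resuspended in HBSS with 2 U/mL ADA at 2.5×10^5 cells/well in 96-well format. Antagonists pre-incubated 30 min at 37°C, then fluorescent ligand (100 nM) added for 20 min at 37°C. 3-5 independent experiments in duplicate.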

[3] = molecular target: T1, Adenosine receptor A1; experiment: Displacement of [3H]-CHA from adenosine A1 receptor in rat cortical membranes; format: cell membranes
[4] = molecular target: Adenosine receptor A1 (Rattus norvegicus) (UniProt P25099); experiment: Displacement of [3H]-CHA from adenosine A1 receptor in rat striatal membranes
[5] = molecular target: T3, Adenosine receptor A3 (Rattus norvegicus, UniProt P28647); experiment: Displacement of [3H]-(R)-PIA from adenosine A3 receptor in rat testis membranes; format: cell membranes, Membrane
T3 sequence (P28647 whole entry): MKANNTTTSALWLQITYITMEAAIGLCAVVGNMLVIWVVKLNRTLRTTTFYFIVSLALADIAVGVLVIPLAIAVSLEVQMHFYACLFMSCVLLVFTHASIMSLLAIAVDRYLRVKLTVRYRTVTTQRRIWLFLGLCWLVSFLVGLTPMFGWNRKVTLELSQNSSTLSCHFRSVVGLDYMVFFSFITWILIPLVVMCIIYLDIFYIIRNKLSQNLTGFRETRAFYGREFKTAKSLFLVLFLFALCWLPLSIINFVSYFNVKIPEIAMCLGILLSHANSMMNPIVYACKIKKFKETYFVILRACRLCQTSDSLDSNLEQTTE

[6] = molecular target: T1, Adenosine receptor A1; experiment: Displacement of [3H]CCPA from adenosine A1 receptor in rat brain cortical membranes after 90 mins by liquid scintillation counting method; format: cell membranes
Summary of the method: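 [³H]CCPA (1 nM) used with rat brain cortical or human A1-CHO membranes, 90 min at rt. Membranes pre-incubated 10-15 min with ADA 0.12 IU/mL. Nonspecific binding defined with 10 µM CADO. Compounds dissolved in DMSO, 2.5 % final. Filtration on GF/B filters with ice-cold Tris-HCl washes, then scintillation counting. Curves used 6-7 concentrations spanning 3 log units. At least three experiments, in duplicate (human) or triplicate (rat).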

[7] = Selectivity ratio of Ki for adenosine A2A receptor in rat brain striatal membranes to Ki for recombinant human adenosine A2B receptor expressed in CHO cell membranes; format: cell-based
[8] = molecular target: Adenosine receptor A2a (Rattus norvegicus, UniProt P30543); experiment: Displacement of [3H]MSX-2 from adenosine A2A receptor in rat brain striatal membranes after 30 mins by liquid scintillation counting method; format: cell membranes, Striatum, Membrane
Summary of the method: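 [³H]MSX-2 (1 nM) used with rat striatal or human A2A-HEK membranes, 30 min at rt. Membranes pre-incubated 10-15 min with ADA 0.12 IU/mL. DMSO 2.5 % final. GF/B filtration, then scintillation counting. Curves used 6-7 concentrations over 3 log units. At least three experiments, in duplicate (human) or triplicate (rat).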

[9] = molecular target: T2, Adenosine receptor A2b; experiment: Displacement of [3H]PSB-603 from recombinant human adenosine A2B receptor expressed in CHO cell membranes after 75 mins by liquid scintillation counting method
Summary of the method: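 [³H]PSB-603 (0.3 nM) used with CHO membranes expressing human, mouse or rat A2BAR, 75 min at rt. Membranes pre-incubated 10-15 min with ADA 0.12 IU/mL. Nonspecific binding defined with 10 µM DPCPX. DMSO 2.5 % final. Filtration on GF/B with ice-cold 50 mM Tris-HCl pH 7.4 containing 0.1 % BSA, then scintillation counting. Curves used 6-7 concentrations over 3 log units. At least three experiments.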

[10] = molecular target: T4, Adenosine receptor A3 (Homo sapiens, UniProt P0DMS8); experiment: Displacement of [3H]PSB-11 from recombinant human adenosine A3 receptor expressed in CHO cell membranes after 45 mins by liquid scintillation counting method
T4 sequence (P0DMS8 whole entry): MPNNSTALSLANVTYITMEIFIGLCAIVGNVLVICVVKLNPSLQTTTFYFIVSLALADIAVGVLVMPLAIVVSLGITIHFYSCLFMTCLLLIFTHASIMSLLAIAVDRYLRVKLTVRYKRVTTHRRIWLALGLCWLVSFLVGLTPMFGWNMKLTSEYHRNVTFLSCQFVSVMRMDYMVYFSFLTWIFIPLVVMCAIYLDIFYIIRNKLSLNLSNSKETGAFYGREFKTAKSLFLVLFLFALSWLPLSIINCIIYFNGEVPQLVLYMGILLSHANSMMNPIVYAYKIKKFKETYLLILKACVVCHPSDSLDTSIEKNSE
Summary of the method: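 Human A3-CHO membranes incubated with [³H]PSB-11 (1 nM) for 45 min at rt, after 10-15 min pre-incubation with ADA 0.12 IU/mL. Nonspecific binding defined with 100 µM R-PIA. DMSO 2.5 % final. GF/B filtration, then scintillation counting. Curves used 6-7 concentrations over 3 log units. At least three experiments in duplicate.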

Sequence of Adenosine receptor A2a (P30543 whole entry): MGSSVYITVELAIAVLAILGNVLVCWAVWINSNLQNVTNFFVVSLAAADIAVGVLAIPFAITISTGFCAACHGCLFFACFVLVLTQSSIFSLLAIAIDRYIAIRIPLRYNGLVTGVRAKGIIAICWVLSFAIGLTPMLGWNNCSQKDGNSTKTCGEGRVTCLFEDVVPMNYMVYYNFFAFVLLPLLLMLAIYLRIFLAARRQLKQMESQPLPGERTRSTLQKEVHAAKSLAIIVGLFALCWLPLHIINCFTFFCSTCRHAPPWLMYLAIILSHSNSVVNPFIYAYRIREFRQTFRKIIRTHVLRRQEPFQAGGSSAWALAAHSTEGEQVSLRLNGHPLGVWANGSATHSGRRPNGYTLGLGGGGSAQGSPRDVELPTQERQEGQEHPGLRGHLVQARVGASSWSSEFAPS

Ki [6] [nM]	Ki [8] [nM]	Ki [9] [nM]	Ki [10] [nM]	SMILES	Ratio Ki [7]	further results
168	2150	11.6	904	CCCn1c(=O)[nH]c2nc(-c3ccc(OCC(=O)NCCCC4=C5C(C)=CC(C)=[N+]5[B-](F)(F)n5c(C)cc(C)c54)cc3)[nH]c2c1=O	> 150	
178	1570	24.4	719	CCCn1c(=O)[nH]c2nc(-c3ccc(OCC(=O)NCCCCC4=C5C(C)=CC(C)=[N+]5[B-](F)(F)n5c(C)cc(C)c54)cc3)[nH]c2c1=O	64	
29.6	498	3.3	1410	CCCn1c(=O)[nH]c2nc(-c3ccc(OCC(=O)NCCCCc4ccccc4)cc3)[nH]c2c1=O	> 150	

Further lines, the compound ahead of its results:

SMILES	Ki [6] [nM]	Ki [8] [nM]	Ki [9] [nM]	Ki [10] [nM]	Ratio Ki [7]	further results
O=C(Cc1ccc(NC(=O)Cc2ccc(Nc3ncnc4c3ncn4[C@@H]3O[C@H](CO)[C@@H](O)[C@H]3O)cc2)cc1)NCCNc1ccc([N+](=O)[O-])c2nonc12						Ki [1]: 4.3 nM
CCCN1C(=O)N=C2N=C(c3ccc(S(=O)(=O)N4CCN(Cc5ccc(Cl)cc5)CC4)cc3)N=C2C1=O						IC50 [2]: 1.06 nM
CCNC(=O)[C@H]1O[C@@H](n2cnc3c(NCCCCCCNS(=O)(=O)c4cccc5c(N(C)C)cccc45)ncnc32)[C@H](O)[C@@H]1O						Ki [3]: 27 nM; Ki [4]: 4600 nM; Ki [5]: 3600 nM
CCCN1C(=O)N=C2N=C(c3ccc(S(=O)(=O)N4CCN(Cc5ccccc5)CC4)cc3)N=C2C1=O						IC50 [2]: 23.5 nM
